These results are taken from ChEMBL document CHEMBL3612066, “Design, Synthesis, and Biological Evaluation of Pyrazolo[1,5-a]pyridine-3-carboxamides as Novel Antitubercular Agents” (ACS Med Chem Lett, 2015).

Converted amounts (≈) assume the structure as drawn.

The test system of series [1] is Mycobacterium tuberculosis. The series can be described thus: Antitubercular activity against Mycobacterium tuberculosis H37Rv after 7 days by microplate alamar blue assay. In kind it is functional. Particulars: 168 h. The procedure, abridged:
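MIC against Mtb H37Rv by microplate alamar blue assay (MABA); MIC values interpolated by curve fitting.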

For series [2], the system named is Mycobacterium tuberculosis. Nature of the series: Antitubercular activity against Mycobacterium tuberculosis H37Ra after 7 days by microplate alamar blue assay. In kind it is functional. Particulars: 168 h.
The next series relates to Vero. The series can be described thus: Cytotoxicity against African green monkey Vero cells after 72 hrs by CCK8 assay. In kind it is cell-based. The conditions noted are these: Chlorocebus sabaeus. The procedure, abridged: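 VERO African green monkey kidney cells; growth inhibition read by CCK-8 assay and reported as IC50. Values are means of two or more independent experiments, with variation <20%.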

In series [3] the test system is Mycobacterium tuberculosis. Nature of the series: Antitubercular activity against fluorescent reporter strain of Mycobacterium tuberculosis H37Rv after 5 days by fluorescence assay. In kind it is functional, organism-based. The conditions noted are these: 120 h. The procedure, abridged:
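A fluorescent reporter strain of Mtb H37Rv was grown in liquid medium under aerobic conditions, and growth was read by fluorescence. MIC, IC50 and IC90 were determined.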

The test system of series [4] is Mycobacterium tuberculosis. The series can be described thus: Antitubercular activity against autoluminescent Mycobacterium tuberculosis H37Ra infected in noninvasive BALB/c mouse assessed as bactericidal activity by measuring reduction in relative light unit at 100 mg/kg, po qd for 6 days relative to control. Format: functional. In short, it runs like this:
(§1)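 Mice were infected intravenously with log-phase, marker-free autoluminescent Mtb H37Ra at 2 × 10^6 CFU per mouse. They were then dosed by oral gavage once daily for 6 consecutive days at 4, 20 or 100 mg/kg/day, with CMC-Na as vehicle. Bioluminescence (RLU) was read in the same live, anesthetized mice every other day and expressed as the RLUdayn/RLUday0 ratio. Mortality was monitored during treatment.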

Series [5] has as its system Mycobacterium tuberculosis. Nature of the series: Antitubercular activity against autoluminescent Mycobacterium tuberculosis H37Ra infected in noninvasive BALB/c mouse assessed as bactericidal activity by measuring reduction in relative light unit at 100 mg/kg, po qd for 4 days relative to control. Format: functional.
Another series relates to Mus musculus. The series can be described thus: Toxicity in autoluminescent Mycobacterium tuberculosis H37Ra infected noninvasive BALB/c mouse assessed as mortality at 4 to 100 mg/kg, po qd for 6 days. Format: organism-based. The conditions noted are these: in vivo, 144 h. In short, it runs like this:
as §1

Series [6] deals with Mycobacterium tuberculosis. Nature of the series: Antitubercular activity against autoluminescent Mycobacterium tuberculosis H37Ra infected in po dosed noninvasive BALB/c mouse assessed as bioluminescence intensity by measuring relative light unit administered qd for 6 days. Format: functional, organism-based. In short, it runs like this: as §1
For series [7], the system named is Mycobacterium tuberculosis. Nature of the series: Antitubercular activity against autoluminescent Mycobacterium tuberculosis H37Ra infected in noninvasive BALB/c mouse assessed as bioluminescence intensity by measuring relative light unit at 100 mg/kg, po qd for 6 days. In kind it is functional. The procedure, abridged:
as §1

Series [8] concerns Mycobacterium tuberculosis. Nature of the series: Antitubercular activity against autoluminescent Mycobacterium tuberculosis H37Ra infected in noninvasive BALB/c mouse assessed as bactericidal activity by measuring reduction in relative light unit at 100 mg/kg, po qd for 2 days relative to control. Format: functional. In short, it runs like this:
as §1

Series [9] relates to Mycobacterium tuberculosis. The series can be described thus: Antitubercular activity against autoluminescent Mycobacterium tuberculosis H37Ra infected in noninvasive BALB/c mouse assessed as bioluminescence intensity by measuring relative light unit at 20 mg/kg, po qd for 6 days. Format: functional. In short, it runs like this: as §1
Series [10] has as its system Mycobacterium tuberculosis. Nature of the series: Antitubercular activity against autoluminescent Mycobacterium tuberculosis H37Ra infected in noninvasive BALB/c mouse assessed as bioluminescence intensity by measuring relative light unit at 4 mg/kg, po qd for 6 days. In kind it is functional. The procedure, abridged: as §1

For `Cc1nn2c(C)cccc2c1C(=O)NCc1ccc(N2CCC(c3ccc(OC(F)(F)F)cc3)CC2)cc1`, the figures for the minimum inhibitory concentration (MIC) in series [1] and in series [2] were 0.115 µM (≈ 0.06 µg/mL) and 5.74 µM (≈ 3 µg/mL), respectively.
Take `Cc1ccn2nc(C)c(C(=O)NCc3ccc(-c4ccc(OC(F)(F)F)cc4)cc3)c2c1`: the MIC in [1] amounted to 0.0137 µM (≈ 0.00602 µg/mL); in [2] it was 0.0068 µM (≈ 0.00299 µg/mL). This compound also came in with a concentration for half-maximal inhibition (IC50) in the series on Vero of 50.7 µM.
On to `CCc1nn2ccc(Cl)cc2c1C(=O)NCc1ccc(N2CCC(c3ccc(OC(F)(F)F)cc3)CC2)cc1`, for which the IC50 in series [3] is 0.0313 µM; in the series on Vero, over 100 µM. Further, the 90% effect level in series [3] (IC90) was put at 0.15 µM. Moreover, the MIC in [3] was 0.129 µM (≈ 0.0719 µg/mL); in series [1] it was 0.0108 µM (≈ 0.00602 µg/mL); in series [2], 0.0538 µM (≈ 0.03 µg/mL).
For the compound `O=C(NCc1ccc(N2CCC(c3ccc(OC(F)(F)F)cc3)CC2)cc1)c1cnn2ccc(Cl)cc12`, the MIC in [1] came to 0.359 µM (≈ 0.19 µg/mL); in [2] it was 18.9 µM (≈ 10 µg/mL).
`COc1ccn2nc(C)c(C(=O)NCc3ccc(N4CCC(c5ccc(OC(F)(F)F)cc5)CC4)cc3)c2c1`: the figures for the IC50 (in series [3]; in the series on Vero) were 0.0025 µM and over 100 µM, respectively. The compound further showed an IC90 in series [3] of 0.0057 µM. The MIC in series [3] is 0.0056 µM (≈ 0.00302 µg/mL); in [1] it was 0.0111 µM (≈ 0.00598 µg/mL); in series [2], 0.0056 µM (≈ 0.00302 µg/mL). For the same compound, the RLU in series [4] is recorded as 6.5; in series [5] it was 5; in series [7] it was 0.15; in series [8], 3.6; in series [9], 0.19; in series [10] it was 0.4. In addition, the Activity result with Mus musculus is “Non-toxic”; in series [6], “Dose-dependent effect”.
As for `Cc1nn2cccc(C)c2c1C(=O)NCc1ccc(N2CCC(c3ccc(OC(F)(F)F)cc3)CC2)cc1`, the MIC was 1.15 µM (≈ 0.6 µg/mL) in [1] and over 19.1 µM in series [2].
Taken in the same sequence, the figures for `Cc1nn2ccc(-c3ccccc3)cc2c1C(=O)NCc1ccc(N2CCC(c3ccc(OC(F)(F)F)cc3)CC2)cc1` were 0.479 µM (≈ 0.28 µg/mL) and over 17.1 µM.
With `CCc1ccn2nc(C)c(C(=O)NCc3ccc(N4CCC(c5ccc(OC(F)(F)F)cc5)CC4)cc3)c2c1`, the MIC was found to be 0.0112 µM (≈ 0.00601 µg/mL) in [1] and 0.0186 µM (≈ 0.00998 µg/mL) in series [2]. For the same compound, the IC50 in the series on Vero is over 100 µM.
In [3], `CO[C@H]1/C=C/O[C@@]2(C)Oc3c(C)c(O)c4c(O)c(c(/C=N/N5CCN(C)CC5)c(O)c4c3C2=O)NC(=O)/C(C)=C\C=C\[C@H](C)[C@H](O)[C@@H](C)[C@@H](O)[C@@H](C)[C@H](OC(C)=O)[C@@H]1C` [RIFAMPIN] gave an IC50 of 0.0041 µM, an IC90 of 0.0069 µM and a minimum inhibitory concentration (MIC) of 0.0065 µM (≈ 0.00535 µg/mL). Further, inhibition of growth in [1] (MIC) required 0.0364 µM (≈ 0.03 µg/mL). The compound also returned an MIC in series [2] of 0.00364 µM (≈ 0.003 µg/mL).
On to `Cc1ccn2nc(C)c(C(=O)NCc3ccc(N4CCC(c5ccc(OC(F)(F)F)cc5)CC4)cc3)c2c1`, for which the values for the 50% inhibitory concentration (IC50) (in [3]; in the series with Vero) were 0.0051 µM and over 100 µM, respectively. This compound also came in with an IC90 in series [3] of 0.012 µM. Also, the MIC amounted to 0.011 µM (≈ 0.00575 µg/mL) in series [3], 0.0077 µM (≈ 0.00402 µg/mL) in series [1] and 0.0057 µM (≈ 0.00298 µg/mL) in series [2].
Turning to `NNC(=O)c1ccncc1` [ISONIAZID], the MIC in [1] is 2.99 µM (≈ 0.41 µg/mL); in [2], 0.729 µM (≈ 0.1 µg/mL).
With `Cc1ccn2nc(C)c(C(=O)NCc3ccc(N(C)C)cc3)c2c1`, the MIC in series [1] turned out to be 0.0868 µM (≈ 0.028 µg/mL); in series [2], 0.31 µM (≈ 0.1 µg/mL). In the series on Vero, the IC50 is over 100 µM.
On to `Cc1nn2ccc(C(C)(C)C)cc2c1C(=O)NCc1ccc(N2CCC(c3ccc(OC(F)(F)F)cc3)CC2)cc1`, for which the minimal inhibitory concentration (MIC) is over 1.77 µM in [1] and over 17.7 µM in series [2].
The matching figures for `Cc1nn2ccc(C(C)C)cc2c1C(=O)NCc1ccc(N2CCC(c3ccc(OC(F)(F)F)cc3)CC2)cc1`: 0.0472 µM (≈ 0.026 µg/mL) and 1.82 µM (≈ 1 µg/mL).
For the compound `Cc1ccn2nc(C)c(C(=O)NCc3ccc(C(F)(F)F)cc3)c2c1`, the MIC was found to be 0.0691 µM (≈ 0.024 µg/mL) in series [1] and 0.288 µM (≈ 0.1 µg/mL) in series [2]. Also, the IC50 in the series on Vero is over 100 µM.
On to `Cc1nn2ccccc2c1C(=O)NCc1ccc(N2CCC(c3ccc(OC(F)(F)F)cc3)CC2)cc1`, for which the minimal inhibitory concentration (MIC) in series [1] was 0.0098 µM (≈ 0.00498 µg/mL); in series [2], 0.59 µM (≈ 0.3 µg/mL). This compound showed an IC50 with Vero of over 100 µM.
In the case of `O=C(NCc1ccc(N2CCC(c3ccc(OC(F)(F)F)cc3)CC2)cc1)c1c(-c2ccccc2)nn2ccc(Cl)cc12`, the minimum inhibitory concentration (MIC) in series [1] was 1.55 µM (≈ 0.936 µg/mL); in series [2], over 16.5 µM.
On to `Cc1nn2ccc(Cl)cc2c1C(=O)NCc1ccc(N2CCC(c3ccc(OC(F)(F)F)cc3)CC2)cc1`, for which the MIC in series [1] was found to be 0.0074 µM (≈ 0.00402 µg/mL); in series [2] it was 0.0184 µM (≈ 0.00999 µg/mL). In the series on Vero, this compound had a 50% inhibitory concentration (IC50) of over 100 µM.
On to `Cc1ccn2nc(C)c(C(=O)NCc3ccc(N4CCC(C(F)(F)F)CC4)cc3)c2c1`, for which the MIC is 0.0139 µM (≈ 0.00598 µg/mL) in series [1] and 0.0023 µM (≈ 0.00099 µg/mL) in series [2]. This compound also gave an IC50 with Vero of over 100 µM.
Taken in the same sequence, the figures for `O=C(NCc1ccc(N2CCC(c3ccc(OC(F)(F)F)cc3)CC2)cc1)c1c(C2CC2)nn2ccc(Cl)cc12` were 0.0176 µM (≈ 0.01 µg/mL), 0.176 µM (≈ 0.1 µg/mL) and over 100 µM.
Taken in the same sequence, the figures for `CCc1nc2ccc(Cl)cn2c1C(=O)NCc1ccc(N2CCC(c3ccc(OC(F)(F)F)cc3)CC2)cc1` [TELACEBEC] were 0.0108 µM (≈ 0.00602 µg/mL), 0.0054 µM (≈ 0.00301 µg/mL) and over 100 µM.
For `Cc1ccn2nc(C)c(C(=O)NCc3ccc(N4CCCCC4)cc3)c2c1`, the MIC in series [1] turned out to be 0.0166 µM (≈ 0.00602 µg/mL); in series [2], 0.0276 µM (≈ 0.01 µg/mL). The IC50 with Vero is over 100 µM.
Regarding `Cc1nn2ccc(C(F)(F)F)cc2c1C(=O)NCc1ccc(N2CCC(c3ccc(OC(F)(F)F)cc3)CC2)cc1`, the MIC in series [1] stood at 0.052 µM (≈ 0.03 µg/mL); in series [2], 1.73 µM (≈ 1 µg/mL). In addition, in the series with Vero, the IC50 is over 100 µM.
For `Cc1ccn2nc(C)c(C(=O)NCc3ccc(N4CCN(c5ccc(F)cc5)CC4)cc3)c2c1`, the concentration for half-maximal inhibition (IC50) in series [3] was 0.0025 µM; in the series with Vero, over 100 µM. This compound gave an IC90 in series [3] of 0.0065 µM. In addition, the MIC in series [3] came to 0.0063 µM (≈ 0.00288 µg/mL); in series [1] it was 0.0131 µM (≈ 0.00599 µg/mL); in [2], 0.0066 µM (≈ 0.00302 µg/mL).
Regarding `Cc1ccc2c(C(=O)NCc3ccc(N4CCC(c5ccc(OC(F)(F)F)cc5)CC4)cc3)c(C)nn2c1`, the MIC in series [1] is 0.0134 µM (≈ 0.007 µg/mL); in series [2], 0.574 µM (≈ 0.3 µg/mL). For the same compound, the IC50 in the series on Vero was over 100 µM.
